Test results from the M2OR odorant receptor database.

These molecules were tested against T1, OR51L1 (Homo sapiens) (UniProt Q8NGJ5). Settings: stereoisomer not certain.
T1 sequence (whole entry): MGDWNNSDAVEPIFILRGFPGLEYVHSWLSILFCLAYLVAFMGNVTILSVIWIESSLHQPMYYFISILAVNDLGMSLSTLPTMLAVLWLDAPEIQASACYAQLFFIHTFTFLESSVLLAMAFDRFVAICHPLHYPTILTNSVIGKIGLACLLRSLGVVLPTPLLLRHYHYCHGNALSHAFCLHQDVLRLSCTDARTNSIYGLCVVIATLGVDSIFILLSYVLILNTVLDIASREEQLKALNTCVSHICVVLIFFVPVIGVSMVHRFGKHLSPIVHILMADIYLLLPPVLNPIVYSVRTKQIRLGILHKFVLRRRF
Outline: (§1)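 Each receptor–molecule pair is labelled responsive or non-responsive (inactive) according to whether the original authors judged the measured signal statistically different from baseline. The data were taken from the main text and supplementary material of published papers and checked for typos and inconsistencies. Assay methods differed by source, with transient luciferase assays in mammalian cell lines being common.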
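Further: active if original authors judged signal statistically different from baseline.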

| SMILES | odorant receptor agonist call |
| --- | --- |
| CCOC(=O)C(C)C | inactive |
| CC1=NC(C)C(C)S1 (stereo not given) | inactive |
| CCCCCC1CCCC(=O)O1 (stereo not given) | inactive |
| CCC1OC(C)=C(O)C1=O (stereo not given) | inactive |
| CCCCCCCC(=O)[O-].[H+] | inactive |
| CCCCCO | inactive |
| CCC(S)C(C)CO (stereo not given) | inactive |

What follows are molecules tested against T2, OR51M1 (Homo sapiens) (UniProt Q9H341). Settings: stereoisomer not certain.
T2 sequence (whole entry): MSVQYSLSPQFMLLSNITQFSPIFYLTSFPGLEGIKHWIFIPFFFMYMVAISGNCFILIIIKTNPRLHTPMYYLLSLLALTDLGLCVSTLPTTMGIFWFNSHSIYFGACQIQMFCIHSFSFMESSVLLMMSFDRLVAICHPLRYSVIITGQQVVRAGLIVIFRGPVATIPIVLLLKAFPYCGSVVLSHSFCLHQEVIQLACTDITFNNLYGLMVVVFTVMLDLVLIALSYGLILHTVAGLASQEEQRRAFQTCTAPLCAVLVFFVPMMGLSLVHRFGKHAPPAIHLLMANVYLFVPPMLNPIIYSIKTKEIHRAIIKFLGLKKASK
Outline: as §1

| SMILES | odorant receptor agonist call |
| --- | --- |
| CCCCCC(=O)C(C)C(C)=O (stereo not given) | inactive |
| CCCCC(S)C(C)CO (stereo not given) | inactive |
| CC1=C(O)C(=O)C(C)O1 (stereo not given) | inactive |
| CC1=C(O)C(=O)OC1C (stereo not given) | inactive |
| CCCC(S)CCOC(C)=O (stereo not given) | inactive |
| CC(=O)c1c(C)c([N+](=O)[O-])c(C(C)(C)C)c([N+](=O)[O-])c1C | inactive |
| CC(CO)CS (stereo not given) | inactive |
| Cc1cnc(C)c(C)n1 | inactive |
| CC1CCCCCCCCCCCCC(=O)C1 (stereo not given) | inactive |
| CCC1OC(=O)C(O)=C1C (stereo not given) | inactive |
| CCCCCCC=CCCC=O | inactive |
| CCCCCC(S)C(C)CO (stereo not given) | inactive |
| CC1=NC(C)C(C)S1 (stereo not given) | inactive |
| CCCCCC1CCCC(=O)O1 (stereo not given) | inactive |
| CCC1OC(C)=C(O)C1=O (stereo not given) | inactive |
| CCC(S)C(C)CO (stereo not given) | inactive |

What follows are molecules tested against T3, OR51Q1 (Homo sapiens) (UniProt Q8NH59). Settings: stereoisomer not certain.
T3 sequence (whole entry): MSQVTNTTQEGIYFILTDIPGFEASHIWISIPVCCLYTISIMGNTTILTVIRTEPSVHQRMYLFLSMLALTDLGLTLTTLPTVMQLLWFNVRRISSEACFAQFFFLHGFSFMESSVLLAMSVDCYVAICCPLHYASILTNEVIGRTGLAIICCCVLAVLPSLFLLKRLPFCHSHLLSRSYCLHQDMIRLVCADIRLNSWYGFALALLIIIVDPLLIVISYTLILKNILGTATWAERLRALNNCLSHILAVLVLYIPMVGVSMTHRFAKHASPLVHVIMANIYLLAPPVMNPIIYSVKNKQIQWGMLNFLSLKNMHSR
Outline: as §1

| SMILES | odorant receptor agonist call |
| --- | --- |
| CCCCCC(=O)C(C)C(C)=O (stereo not given) | inactive |
| CCCCC(S)C(C)CO (stereo not given) | inactive |
| CC1=C(O)C(=O)C(C)O1 (stereo not given) | inactive |
| CC1=C(O)C(=O)OC1C (stereo not given) | inactive |
| CCCC(S)CCOC(C)=O (stereo not given) | inactive |
| CC(=O)c1c(C)c([N+](=O)[O-])c(C(C)(C)C)c([N+](=O)[O-])c1C | inactive |
| CC(CO)CS (stereo not given) | inactive |
| Cc1cnc(C)c(C)n1 | inactive |
| CC1CCCCCCCCCCCCC(=O)C1 (stereo not given) | inactive |
| CCC1OC(=O)C(O)=C1C (stereo not given) | inactive |
| CCCCCCC=CCCC=O | inactive |
| CCCCCC(S)C(C)CO (stereo not given) | inactive |
| CC1=NC(C)C(C)S1 (stereo not given) | inactive |
| CCCCCC1CCCC(=O)O1 (stereo not given) | inactive |
| CCC1OC(C)=C(O)C1=O (stereo not given) | inactive |
| CCC(S)C(C)CO (stereo not given) | inactive |

What follows are molecules tested against T4, OR51S1 (Homo sapiens) (UniProt Q8NGJ8). Settings: stereoisomer not certain.
T4 sequence (whole entry): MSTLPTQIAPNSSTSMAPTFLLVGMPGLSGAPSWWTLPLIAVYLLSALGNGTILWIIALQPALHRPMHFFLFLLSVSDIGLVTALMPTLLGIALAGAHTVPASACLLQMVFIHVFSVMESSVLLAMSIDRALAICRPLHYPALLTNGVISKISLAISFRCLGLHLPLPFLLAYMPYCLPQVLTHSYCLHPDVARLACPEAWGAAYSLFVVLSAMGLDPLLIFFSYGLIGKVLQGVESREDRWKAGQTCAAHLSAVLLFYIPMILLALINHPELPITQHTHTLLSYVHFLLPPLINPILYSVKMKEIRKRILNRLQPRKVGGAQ
Outline: as §1

| SMILES | odorant receptor agonist call |
| --- | --- |
| CCCCCC(=O)C(C)C(C)=O (stereo not given) | inactive |
| CCCCC(S)C(C)CO (stereo not given) | inactive |
| CC1=C(O)C(=O)C(C)O1 (stereo not given) | inactive |
| CC1=C(O)C(=O)OC1C (stereo not given) | inactive |
| CCCC(S)CCOC(C)=O (stereo not given) | inactive |
| CC(=O)c1c(C)c([N+](=O)[O-])c(C(C)(C)C)c([N+](=O)[O-])c1C | inactive |
| CC(CO)CS (stereo not given) | inactive |
| Cc1cnc(C)c(C)n1 | inactive |
| CC1CCCCCCCCCCCCC(=O)C1 (stereo not given) | inactive |
| CCC1OC(=O)C(O)=C1C (stereo not given) | inactive |
| CCCCCCC=CCCC=O | inactive |
| CCCCCC(S)C(C)CO (stereo not given) | inactive |
| CC1=NC(C)C(C)S1 (stereo not given) | inactive |
| CCCCCC1CCCC(=O)O1 (stereo not given) | inactive |
| CCC1OC(C)=C(O)C1=O (stereo not given) | inactive |
| CCC(S)C(C)CO (stereo not given) | inactive |
